Results pooled from the literature.
Each line is one published result; the experiments were not run side by side.
Target: Phosphatidylinositol 4-phosphate 5-kinase type-1 alpha (PIP5K1A, Homo sapiens, UniProt Q99755)

For `COc1ccc2[nH]c3c4[nH]c5ccc(OC)cc5c4c4c(c3c2c1)C(=O)NC4=O`, the remaining binding was 100% (binding; 1 µM).
With `C[C@]1(O)CCCN(c2nc(Nc3ccc(S(=O)(=O)N[C@H]4CC[C@H](CN5CCN(c6ccc(C7CCC(=O)NC7=O)cc6F)CC5)CC4)cc3Cl)ncc2C(F)(F)F)C1` (stereo partly shown) the remaining binding was 93% (binding; competition with immobilised ligand; 1 µM).
`CC(C)S(=O)(=O)c1ccc2nccc(Nc3ccc4sc(C5CCCC5)nc4c3)c2c1` has an activity vs control of 104% (enzyme activity; inhibitor; 1 µM).
The inhibition of `C=CC(=O)N1CCC([C@@H]2CCNc3c(C(N)=O)c(-c4ccc(Oc5ccccc5)cc4)nn32)CC1` is reported as 16% (enzyme activity; inhibitor; 1 µM).
The remaining binding of `CCCCC(=O)Nc1ccc(-c2ccc3ncn(CCC)c(=O)c3c2)cn1` is reported as 100% (binding; competition with immobilised ligand; 0.5 µM).
`CN1CCN(C(=O)c2ccc(NC(=O)Nc3ccc(N(C)c4ccnc(Nc5ccc(CS(C)(=O)=O)cc5)n4)cc3)cc2)CC1` has a remaining binding of 9.3% (binding; 1 µM).
With `CC#CC(=O)N1CCC[C@H]1c1nc(-c2ccc(C(=O)Nc3ccccn3)cc2)c2c(N)nccn12` the inhibition was 12% (enzyme activity; inhibitor; 1 µM).
With `C1=C/COCc2cc(ccc2OCCN2CCCC2)Nc2nccc(n2)-c2cccc(c2)COC/1` the remaining binding was 20% (binding; 0.1 µM).
`COc1ccc2oc(-c3ccc4nc(N)oc4c3)c/c(=N\c3ccccc3NC(=O)CCN)c2c1` gave a remaining binding of 95% (binding; 1 µM).
`C[C@]1(O)CCCN(c2nc(Nc3ccc(S(=O)(=O)N[C@H]4CC[C@H](CN5CCN(c6ccc(C7CCC(=O)NC7=O)cc6F)CC5)CC4)cc3F)ncc2C(F)(F)F)C1` (stereo partly shown) gave a remaining binding of 94% (binding; competition with immobilised ligand; 1 µM).
